In general, IC50 refers to the point on the concentration scale where inhibition reaches its midpoint. For orientation: MIC means the smallest concentration in the dilution series that meets the test's criterion for growth inhibition.

The results in this text go back to ChEMBL document CHEMBL5150070, “Tricyclic SpiroLactams Kill Mycobacteria In Vitro and In Vivo by Inhibiting Type II NADH Dehydrogenases” (J Med Chem, 2022).

For series [1], the system named is Mycobacterium tuberculosis. The series can be described thus: Antimycobacterial activity against Mycobacterium tuberculosis H37Rv infected in human A-THP1 macrophages assessed as viability of infected macrophages incubated for 96 hrs by fluorescence microplate assay. Type of series: functional, organism-based. In outline:
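THP-1 cells differentiated with 50 ng/mL PMA for 72 h, infected with log-phase H37Rv (MOI 10, 2 h), and extracellular bacteria killed with 50 µg/mL amikacin for 1 h. Cells detached and seeded at 5×10⁵/mL in RPMI-10% FBS with PMA onto pre-dispensed compound, 96 h at 37°C, 5% CO₂. Macrophage viability by 0.05% resazurin fluorescence.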

The next series has as its system Acinetobacter baumannii. As to the kind of experiment: Antibiotic activity against Acinetobacter baumannii LMG-17978 assessed as reduction in bacterial cell growth by measuring resazurin reduction incubated for 6 days by fluorescence microplate based assay. Type of series: functional. The settings on record: LMG-17978, 144 h, time 6 day.
The next series deals with Mycobacterium avium. As to the kind of experiment: Antibiotic activity against Mycobacterium avium TMC 724, ATCC-25291 assessed as reduction in bacterial cell growth by measuring resazurin reduction incubated for 6 days by fluorescence microplate based assay. Type of series: functional. The settings on record: TMC 724, ATCC-25291, 144 h, time 6 day. In general terms: The colour change of resazurin is a common sign of viable cells or microbes.

The subject of series [2] is Mycobacterium marinum. The series can be described thus: In vivo antimycobacterial efficacy in Mycobacterium marinum expressing Wasabi infected zebrafish larvae assessed as prolongation of survival treated for 4 days after 1 day post infection. Type of series: functional, organism-based. The settings on record: dose 0.3-1.2 µM, time 4.0 day, DDE = dose-dependent effect. The method, boiled down: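 Golden mutant or Tg(mpeg1:mCherry) zebrafish embryos were dechorionated and anaesthetised in 0.016% tricaine. At 30 hpf, 2–3 nL containing about 200–250 cfu of Wasabi-expressing M. marinum M (pTEC15) was injected into the caudal vein. The inoculum was confirmed by plating on 7H10. Embryos were kept in E3 at 28.5 °C, 12 per well, to follow infection and survival.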

The next series deals with Staphylococcus aureus. As to the kind of experiment: Antibiotic activity against Staphylococcus aureus SH1000 assessed as reduction in bacterial cell growth by measuring resazurin reduction incubated for 6 days by fluorescence microplate based assay. Type of series: functional. The settings on record: SH1000, 144 h, time 6 day. In outline: (§1)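 E. coli BW25113, E. coli ΔtolC and S. aureus SH1000 were cultured and tested in cation-adjusted Mueller Hinton II broth. Viability was read by adding resazurin and measuring resorufin fluorescence at Ex 530 nm / Em 590 nm.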

In series [3] the test system is Mycobacterium tuberculosis. As to the kind of experiment: Inhibition of Ndh2 in Mycobacterium tuberculosis assessed as increase in NADH/NAD+ ratio at 600 nM measured after 24 hrs. In outline: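 Mid-log H37Rv diluted to OD600 0.3 and exposed to compound at 37°C for 2 and 24 h. Pellets extracted in 0.2 M HCl (NAD⁺) or 0.2 M NaOH (NADH), bead-milled, heated 55°C 10 min, neutralised. NAD/NADH-Glo luminescence read against an NADH standard curve, corrected for OD600. Three independent experiments, duplicate technical replicates.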

Series [4] deals with Mycobacterium marinum. The series can be described thus: in vivo antimycobacterial efficacy in Mycobacterium marinum infected zebrafish larvae assessed as reduction in bacterial burden at 0.25 to 2 micog/ml measured after 2 to 4 days off post infection. Type of series: functional, organism-based. The conditions noted are these: time 2-4 day.
Series [5] has as its target T1, Type II NADH:quinone oxidoreductase NdhA (Mycobacterium tuberculosis, UniProt P95200).
T1 sequence (P95200 whole entry): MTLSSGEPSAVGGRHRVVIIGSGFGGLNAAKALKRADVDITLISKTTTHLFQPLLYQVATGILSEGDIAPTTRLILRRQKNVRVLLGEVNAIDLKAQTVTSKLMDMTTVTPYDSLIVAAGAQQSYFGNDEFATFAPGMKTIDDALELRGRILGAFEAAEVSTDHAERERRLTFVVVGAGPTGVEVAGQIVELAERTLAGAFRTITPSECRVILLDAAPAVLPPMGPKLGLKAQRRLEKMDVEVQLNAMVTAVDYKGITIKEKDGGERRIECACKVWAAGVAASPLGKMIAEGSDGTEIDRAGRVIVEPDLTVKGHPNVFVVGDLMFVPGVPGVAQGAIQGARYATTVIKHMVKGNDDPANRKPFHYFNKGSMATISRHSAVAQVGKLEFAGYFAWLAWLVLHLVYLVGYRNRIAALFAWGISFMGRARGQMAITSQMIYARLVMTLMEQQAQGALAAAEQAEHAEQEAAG
As to the kind of experiment: Inhibition of Mycobacterium smegmatis MC2 155 recombinant ndhA assessed as rate of NADH oxidation in the presence of an electron acceptor menadione. Also on record: species or system Mycolicibacterium smegmatis.

Series [6] in a line: Toxicity in noninfected zebrafish larvae assessed as larval development. Also on record: species or system Danio rerio. The conditions noted are these: in vivo.
For series [7], the system named is Mycobacteroides abscessus. As to the kind of experiment: Antibiotic activity against Mycobacterium abscessus CIP104536, Rough variant assessed as reduction in bacterial cell growth by measuring resazurin reduction incubated for 6 days by fluorescence microplate based assay. The conditions noted are these: 144 h, time 6 day. Type of series: functional.
The next series deals with Escherichia coli. The series can be described thus: Antibiotic activity against Escherichia coli BW25113 assessed as reduction in bacterial cell growth by measuring resazurin reduction incubated for 6 days by fluorescence microplate based assay. Type of series: functional. The conditions noted are these: BW25113, 144 h, time 6 day. In outline: as §1
For another series, the system named is Bacillus subtilis. As to the kind of experiment: Antibiotic activity against Bacillus subtilis ATCC6633 assessed as reduction in bacterial cell growth by measuring resazurin reduction incubated for 6 days by fluorescence microplate based assay. Type of series: functional. The settings on record: ATCC6633, 144 h, time 6 day.
Series [8] has as its system Mycobacterium tuberculosis. As to the kind of experiment: Antibiotic activity against Mycobacterium tuberculosis H37Rv assessed as reduction in bacterial cell growth by measuring resazurin reduction incubated for 6 days by fluorescence microplate based assay. Type of series: functional. The settings on record: 144 h, time 6 day.
Series [9] has as its system Mycobacterium tuberculosis. As to the kind of experiment: Inhibition of Ndh2 in Mycobacterium tuberculosis assessed as decrease in ATP concentration measured after 24 hrs. The conditions noted are these: DDE = dose-dependent effect. In outline: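 Log-phase H37Rv diluted to OD600 0.01 in complete 7H9 and exposed in 96-well plates to compound added from a 100× DMSO stock, at 37°C. ATP measured with BacTiter-Glo luminescence after 4 and 24 h; three independent experiments.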

Series [10] relates to Mycobacterium marinum. As to the kind of experiment: In vivo antimycobacterial efficacy in Mycobacterium marinum expressing Wasabi infected zebrafish larvae assessed as prolongation of survival time at 4.8 uM treated for 4 days after 1 day post infection. The settings on record: time 4 day. Type of series: functional.
The subject of series [11] is Mycobacterium marinum. As to the kind of experiment: Antibiotic activity against Mycobacterium marinum M strain assessed as reduction in bacterial cell growth by measuring resazurin reduction incubated for 6 days by fluorescence microplate based assay. Type of series: functional. The settings on record: 144 h, time 6 day.
For a further series, the system named is Pseudomonas aeruginosa. As to the kind of experiment: Antibiotic activity against Pseudomonas aeruginosa POA1 assessed as reduction in bacterial cell growth by measuring resazurin reduction incubated for 6 days by fluorescence microplate based assay. The conditions noted are these: POA1, 144 h, time 6 day. Type of series: functional.
The test system of series [12] is Mycobacterium tuberculosis. The series can be described thus: Bactericidal activity against replicating Mycobacterium tuberculosis H37Rv assessed as reduction in colony forming unit measured at 2 to 4 times of MIC after 1 to 2 weeks. Type of series: functional. The conditions noted are these: time 1-2 weeks. In outline:
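Mid-log H37Rv in 7H9-GTy-OADC diluted to OD600 0.02 (~1×10⁶ cfu/mL) and exposed to compound in 96-well replica plates for 1 or 2 weeks. For the 3 lowest concentrations without visible growth, serial 10-fold dilutions plated on 7H11-OADC and cfu counted over 6 weeks at 37°C. Four independent experiments; log10 cfu/mL ± SD.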

Series [13] concerns Mycobacterium tuberculosis. The series can be described thus: Bactericidal activity against Non-replicating Mycobacterium tuberculosis ss18b-lux model assessed as decrease in luminescence at 10 to 10000 nM. Type of series: functional, organism-based. The settings on record: dose 10-10000 nM, TDE = time-dependent effect. In outline: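 Non-replicating streptomycin-starved 18b-lux (14-day starvation) diluted to OD600 0.15 in white 96-well plates with compound and incubated at 37°C. Luminescence read on days 1, 2, 5 and 7 and expressed relative to no-antibiotic controls (n ≥ 3).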

Values after ≈ are worked out from the molar mass of the structure shown. Active and inactive are the calls of the source. Some results are limits rather than exact numbers.

In the case of `CC(C)[C@H]1CO[C@]23CCN(Cc4ccc(C(F)(F)F)cc4)C[C@H]2CCC(=O)N13`, the IC50 amounted to 460 nM in series [1] and 59 nM in [5]. Moreover, the MIC in the series with Acinetobacter baumannii was greater than 100 µM; in the series on Mycobacterium avium, 0.55 µM (≈ 0.218 µg/mL); in the series with Staphylococcus aureus, greater than 100 µM; in series [7], 6.3 µM (≈ 2.5 µg/mL); in the series with Escherichia coli, greater than 100 µM; in the series with Bacillus subtilis, greater than 100 µM. Moreover, the values for the MIC (in [8]; in the series on Mycobacterium marinum [11]; in the series on Pseudomonas aeruginosa) were 0.1 µM (≈ 0.0396 µg/mL), 0.19 µM (≈ 0.0753 µg/mL) and greater than 100 µM, respectively. The Activity result was “Dde” in the series on Mycobacterium marinum [2], “Non-Toxic” in series [6], 0.8 log10CFU in series [12] and “Tde” in series [13]. In [3], the inhibition result was “Active”. For the same compound, the result in the series with Mycobacterium marinum [4] was Active. Further, the inhibition result in [9] was “Dde”. Besides, the Time in the series on Mycobacterium marinum [10] was determined as 3 days.
